In one assay the test system is Wickerhamomyces anomalus. The experiment in a line: Antimicrobial activity against Pichia anamola after 24 to 48 hrs by serial dilution technique. The format is functional. The method in brief: (§1)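 MIC by twofold (1:1) serial dilution in 96-well plates. Medium was MYC (1.0% glucose, 1.0% phytone peptone, 50 mM HEPES, pH 7.0), used for yeasts and fungi.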
In a further assay the test system is Rhodotorula glutinis. The experiment in a line: Antimicrobial activity against Rhodotorula glutinis after 24 to 48 hrs by serial dilution technique. The format is functional. The method, boiled down: as §1
The next assay relates to Mucor hiemalis. The assay can be described thus: Antimicrobial activity against Mucor hiemalis after 24 to 48 hrs by serial dilution technique. The format is functional. The method, boiled down: as §1
Assay [1] concerns Schizosaccharomyces pombe. The assay can be described thus: Antimicrobial activity against Schizosaccharomyces pombe after 24 to 48 hrs by serial dilution technique. It is filed as functional. The method in brief: as §1
The next assay concerns Candida albicans. The assay can be described thus: Antimicrobial activity against Candida albicans after 24 to 48 hrs by serial dilution technique. It is filed as functional. The method, boiled down: as §1
The test system of the next assay is Escherichia coli. The assay can be described thus: Antimicrobial activity against Escherichia coli after 24 to 48 hrs by serial dilution technique. It is filed as functional.
The next assay has as its system Micrococcus luteus. The experiment in a line: Antimicrobial activity against Micrococcus luteus after 24 to 48 hrs by serial dilution technique. The format is functional.
Assay [2] in a line: Antimicrobial activity against Nocardia flava after 24 to 48 hrs by serial dilution technique. It is filed as functional.
In assay [3] the test system is Chromobacterium violaceum. The experiment in a line: Antimicrobial activity against Chromobacterium violaceum after 24 to 48 hrs by serial dilution technique. The format is functional.
A further assay deals with Staphylococcus aureus. The assay can be described thus: Antimicrobial activity against methicillin-resistant Staphylococcus aureus after 24 to 48 hrs by serial dilution technique. It is filed as functional.
The subject of the next assay is HUVEC. The experiment in a line: Cytotoxicity against human HUVEC cells after 5 days by MTT assay. It is filed as cell-based. As to conditions: 120 h. On the technique in general: Tetrazolium dyes change colour on reduction, which living cells bring about.
The nature of assay [4]: Cytotoxicity against human KB-3-1 cells after 5 days by MTT assay. The note with it: KB 3-1, 120 h. It is filed as functional, cell-based.
Another assay relates to MCF7. The experiment in a line: Cytotoxicity against human MCF7 cells after 5 days by MTT assay. It is filed as functional, cell-based. As to conditions: MCF7, 120 h.
Another assay relates to Pseudomonas aeruginosa. The assay can be described thus: Antimicrobial activity against Pseudomonas aeruginosa after 24 to 48 hrs by serial dilution technique. The format is functional.
The test system of a further assay is L929. The assay can be described thus: Cytotoxicity against mouse L929 cells after 5 days by MTT assay. It is filed as functional, cell-based. The note with it: L929, 120 h.

In brackets after ≈: the same amount, converted by molar mass.

For NYSTATIN, the MIC with Wickerhamomyces anomalus was 1.67 µg/mL; in the assay with Rhodotorula glutinis, 0.42 µg/mL; in the assay with Mucor hiemalis it was 1.67 µg/mL; in assay [1], 1.67 µg/mL; in the assay on Candida albicans, 1.67 µg/mL.

`CN(C)[C@@H]1C(O)=C(C(N)=O)C(=O)[C@@]2(O)C(O)=C3C(=O)c4c(O)cccc4[C@@](C)(O)[C@H]3[C@H](O)[C@@H]12.Cl` [OXYTETRACYCLINE HYDROCHLORIDE]: the MIC stood at 0.83 µg/mL with Escherichia coli; 0.104 µg/mL with Micrococcus luteus; 1.67 µg/mL in assay [2]; 0.21 µg/mL in [3]; 0.104 µg/mL with Staphylococcus aureus.

On to `CSC1=CC(=O)C(N)=C(Cl)C1=O` [HYALADIONE], for which the IC50 is 2210 nM in the assay on HUVEC, 3930 nM in assay [4], 1230 nM in the assay with MCF7 and 1470 nM in the assay on L929. Besides, the MIC in the assay on Escherichia coli was found to be 33.3 µg/mL (≈ 164 µM); with Wickerhamomyces anomalus (Hansenula anomala) it was 33.3 µg/mL (≈ 164 µM); against Rhodotorula glutinis, 1.7 µg/mL (≈ 8.35 µM); against Micrococcus luteus, 3.3 µg/mL (≈ 16.2 µM); against Pseudomonas aeruginosa, 8.5 µg/mL (≈ 41.7 µM); in assay [2], 3.3 µg/mL (≈ 16.2 µM). For the same compound, the MIC is 16.5 µg/mL (≈ 81 µM) against Mucor hiemalis; 2.1 µg/mL (≈ 10.3 µM) in assay [3]; greater than 33.3 µg/mL in [1]; 0.83 µg/mL (≈ 4.08 µM) with Staphylococcus aureus; greater than 33.3 µg/mL against Candida albicans.

Usually MIC stands for the least concentration at which growth counts as inhibited. Low readings indicate a more susceptible organism, high ones a less susceptible organism. For orientation: IC50 means the concentration that inhibits the measured activity by half. Higher therefore signals a need for much substance.
